According to ChEMBL document CHEMBL1811848 (Bioorg Med Chem Lett, 2011):
pEC50: −log10 of the molar value.

Legend:
[1] = system: Rattus norvegicus; assay: Toxicity in male Wistar rat assessed as SGPT level at 30 mg/kg, po measured after 28 days (reference value: 34.24 +/- 2.13 U/L); format: organism-based; parameters: dose 30 mg/kg, route oral; conditions: in vivo, 672 h
[2] = system: Rattus norvegicus; assay: Toxicity in male Wistar rat assessed as adrenal to body weight ratio at 30 mg/kg, po measured after 28 days (reference value: 0.018 +/- 0.001); format: organism-based; parameters: dose 30 mg/kg, route oral; conditions: in vivo, 672 h
[3] = system: Mus musculus; assay: Hypolipidemic activity in Swiss albino mouse assessed as reduction in triglyceride level at 3 mg/kg, po; format: functional; parameters: scale not given: the % may be the effect or the level left
[4] = system: Mus musculus; assay: Antihyperglycemic activity in db/db mouse assessed as reduction in plasma glucose level at 3 mg/kg, po; format: functional; parameters: scale not given: the % may be the effect or the level left
[5] = system: Rattus norvegicus; assay: Toxicity in female Wistar rat assessed as SGOT level at 30 mg/kg, po measured after 28 days (reference value: 155.70 +/- 6.56 U/L); format: organism-based; parameters: dose 30 mg/kg, route oral; conditions: in vivo, 672 h
[6] = system: Rattus norvegicus; assay: Toxicity in male Wistar rat assessed as testes to body weight ratio at 30 mg/kg, po measured after 28 days (reference value: 1.075 +/- 0.106); format: organism-based, Testis; parameters: dose 30 mg/kg, route oral; conditions: in vivo, 672 h
[7] = target: T1, Peroxisome proliferator-activated receptor gamma (Homo sapiens, UniProt P37231); assay: Transactivation of human PPARgamma expressed in human HepG2 cells co-transfected with PPRE3-TK-Luc by luciferase reporter gene assay; format: cell-based
T1 sequence (P37231 whole entry): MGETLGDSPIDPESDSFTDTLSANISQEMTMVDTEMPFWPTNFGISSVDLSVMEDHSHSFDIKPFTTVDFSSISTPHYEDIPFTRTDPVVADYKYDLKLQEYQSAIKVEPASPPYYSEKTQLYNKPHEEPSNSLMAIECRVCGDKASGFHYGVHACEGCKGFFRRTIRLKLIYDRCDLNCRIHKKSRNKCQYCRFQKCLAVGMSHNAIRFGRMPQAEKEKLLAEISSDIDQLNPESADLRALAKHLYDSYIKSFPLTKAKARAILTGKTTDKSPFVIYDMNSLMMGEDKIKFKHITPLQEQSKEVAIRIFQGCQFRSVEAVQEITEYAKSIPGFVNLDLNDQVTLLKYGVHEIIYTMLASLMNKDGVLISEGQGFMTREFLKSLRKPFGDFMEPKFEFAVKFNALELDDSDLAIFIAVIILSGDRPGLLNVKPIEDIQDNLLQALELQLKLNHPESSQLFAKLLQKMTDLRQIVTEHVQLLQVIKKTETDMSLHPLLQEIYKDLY
Outline: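 HepG2 cells transfected with pSG5 vector carrying hPPARα, hPPARγ or hPPARδ cDNA, co-transfected with PPRE3-TK-luc. Firefly luciferase activity measured with a commercial kit. β-galactosidase activity read on an ELISA reader. Controls: WY14643 (α), rosiglitazone (γ), GW501516 (δ).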

[8] = system: Rattus norvegicus; assay: Toxicity in male Wistar rat assessed as thymus to body weight ratio at 3 mg/kg, po measured after 28 days (reference value: 0.081+/- 0.013); format: organism-based; parameters: dose 3 mg/kg, route oral; conditions: in vivo, 672 h
[9] = system: Rattus norvegicus; assay: Toxicity in female Wistar rat assessed as ovary to body weight ratio at 30 mg/kg, po measured after 28 days (reference value: 0.039 +/- 0.005); format: organism-based, Female gonad; parameters: dose 30 mg/kg, route oral; conditions: in vivo, 672 h
[10] = system: Rattus norvegicus; assay: Toxicity in male Wistar rat assessed as urea level at 30 mg/kg, po measured after 28 days (reference value: 30.52 +/- 0.79 mg/dl); format: organism-based; parameters: dose 30 mg/kg, route oral; conditions: in vivo, 672 h
[11] = system: Rattus norvegicus; assay: Toxicity in male Wistar rat assessed as thymus to body weight ratio at 30 mg/kg, po measured after 28 days (reference value: 0.081 +/- 0.013); format: organism-based; parameters: dose 30 mg/kg, route oral; conditions: in vivo, 672 h
[12] = Cmax in fasting Wistar rat at 30 mg/kg, po; format: ADME, organism-based; parameters: dose 30 mg/kg, route oral; conditions: in vivo
Outline: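 Fasted male Wistar rats received one oral dose of 30 mg/kg. Plasma Cmax, T1/2 and Tmax are reported as mean ± SD of n = 3.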

[13] = system: Rattus norvegicus; assay: Toxicity in female Wistar rat assessed as spleen to body weight ratio at 3 mg/kg, po measured after 28 days (reference value: 0.237 +/- 0.012); format: organism-based; parameters: dose 3 mg/kg, route oral; conditions: in vivo, 672 h
[14] = system: Rattus norvegicus; assay: Toxicity in male Wistar rat assessed as epididymine to body weight ratio at 3 mg/kg, po measured after 28 days (reference value: 0.391 +/- 0.017); format: organism-based; parameters: dose 3 mg/kg, route oral; conditions: in vivo, 672 h
[15] = system: Mus musculus; assay: Hypolipidemic activity in Swiss albino mouse assessed as reduction in triglyceride level at 0.003 mg/kg, po; format: functional; parameters: scale not given: the % may be the effect or the level left
[16] = system: Mus musculus; assay: Antihyperglycemic activity in db/db mouse assessed as reduction in plasma glucose level at 0.1 mg/kg, po; format: functional; parameters: scale not given: the % may be the effect or the level left
[17] = system: Rattus norvegicus; assay: Toxicity in female Wistar rat assessed as […] level at 3 mg/kg, po measured after 28 days (reference value: 172.38 +/- 7.18 U/L); format: organism-based; parameters: dose 3 mg/kg, route oral; conditions: in vivo, 672 h
[18] = system: Rattus norvegicus; assay: Toxicity in male Wistar rat assessed as liver to body weight ratio at 30 mg/kg, po measured after 28 days (reference value: 3.257 +/- 0.067); format: organism-based; parameters: dose 30 mg/kg, route oral; conditions: in vivo, 672 h
[19] = system: Rattus norvegicus; assay: Toxicity in female Wistar rat assessed as albumin level at 3 mg/kg, po measured after 28 days (reference value: 3.92 +/- 0.18 g.dl); format: organism-based; parameters: dose 3 mg/kg, route oral; conditions: in vivo, 672 h
[20] = system: Rattus norvegicus; assay: Toxicity in male Wistar rat assessed as creatinine level at 30 mg/kg, po measured after 28 days (reference value: 0.47 +/- 0.03 mg/dl); format: organism-based; parameters: dose 30 mg/kg, route oral; conditions: in vivo, 672 h
[21] = system: Rattus norvegicus; assay: Toxicity in male Wistar rat assessed as urea level at 3 mg/kg, po measured after 28 days (reference value: 30.52 +/- 0.79 mg/dl); format: organism-based; parameters: dose 3 mg/kg, route oral; conditions: in vivo, 672 h
[22] = system: Rattus norvegicus; assay: Toxicity in male Wistar rat assessed as testes to body weight ratio at 3 mg/kg, po measured after 28 days (reference value: 1.075 +/-1 0.106); format: organism-based, Testis; parameters: dose 3 mg/kg, route oral; conditions: in vivo, 672 h
[23] = system: Mus musculus; assay: Hypolipidemic activity in Swiss albino mouse assessed as reduction in triglyceride level at 0.1 mg/kg, po; format: functional; parameters: scale not given: the % may be the effect or the level left
[24] = system: Rattus norvegicus; assay: Toxicity in male Wistar rat assessed as albumin level at 3 mg/kg, po measured after 28 days (reference value: 3.66 +/- 0.10 g.dl); format: organism-based; parameters: dose 3 mg/kg, route oral; conditions: in vivo, 672 h
[25] = system: Mus musculus; assay: Hypolipidemic activity in db/db mouse assessed as reduction in triglyceride level at 3 mg/kg, po; format: functional; parameters: scale not given: the % may be the effect or the level left
[26] = system: Rattus norvegicus; assay: Toxicity in male Wistar rat assessed as brain to body weight ratio at 3 mg/kg, po measured after 28 days (reference value: 0.658 +/- 0.015); format: organism-based; parameters: dose 3 mg/kg, route oral; conditions: in vivo, 672 h
[27] = system: Rattus norvegicus; assay: Toxicity in male Wistar rat assessed as change in body weight at 30 mg/kg, po measured after 28 days relative to control; format: organism-based; parameters: dose 30 mg/kg, route oral; conditions: in vivo, 672 h
[28] = system: Rattus norvegicus; assay: Toxicity in male Wistar rat assessed as SGOT level at 30 mg/kg, po measured after 28 days (reference value: 135.14 +/- 6.89 U/L); format: organism-based; parameters: dose 30 mg/kg, route oral; conditions: in vivo, 672 h
[29] = system: Mus musculus; assay: Hypolipidemic activity in Swiss albino mouse assessed as reduction in triglyceride level at 0.01 mg/kg, po; format: functional; parameters: scale not given: the % may be the effect or the level left
[30] = system: Rattus norvegicus; assay: Toxicity in female Wistar rat assessed as SGPT level at 3 mg/kg, po measured after 28 days (reference value: 30.44 +/- 1.59 U/L); format: organism-based; parameters: dose 3 mg/kg, route oral; conditions: in vivo, 672 h
[31] = system: Rattus norvegicus; assay: Toxicity in male Wistar rat assessed as hemoglobin level at 3 mg/kg, po measured after 28 days (reference value: 13.66 +/- 0.23 g/dl); format: organism-based; parameters: dose 3 mg/kg, route oral; conditions: in vivo, 672 h
[32] = system: Rattus norvegicus; assay: Toxicity in male Wistar rat assessed as Glucose level at 3 mg/kg, po measured after 28 days (reference value: 70 +/- 3.49 mg/dl); format: organism-based; parameters: dose 3 mg/kg, route oral; conditions: in vivo, 672 h

pEC50 [7]: 10.74
Cmax [12]: 91.7 µg/mL
Compound: CCO[C@@H](Cc1ccc(OCCc2nc(-c3ccc(C)s3)oc2C)cc1)C(=O)O
Activity [1]: 33.03 U/L
Ratio [2]: 0.018
Activity [3]: 83.1%
Activity [4]: 62.2%
Activity [5]: 224 U/L
Ratio [6]: 1.356
Ratio [8]: 0.089
Ratio [9]: 0.024
Activity [10]: 34.58 mg/dL
Ratio [11]: 0.075
Ratio [13]: 0.257
Ratio [14]: 0.36
Activity [15]: 41.5%
Activity [16]: 51.7%
Activity [17]: 248.13 U/L
Ratio [18]: 8.099
Activity [19]: 4.03 g/dL
Activity [20]: 0.37 mg/dL
Activity [21]: 31.24 mg/dL
Ratio [22]: 1.152
Activity [23]: 71.8%
Activity [24]: 3.91 g/dL
Activity [25]: 55.1%
Ratio [26]: 0.72
Activity [27]: 24.01%
Activity [28]: 245.24 U/L
Activity [29]: 61.9%
Activity [30]: 22.46 U/L
Activity [31]: 12.2 g/dL
Activity [32]: 75.74 mg/dL
